Results: ChEMBL document CHEMBL2216753, “Novel 1,4-benzoxazine and 1,4-benzodioxine inhibitors of angiogenesis” (Eur J Med Chem, 2012)
The source made the active and inactive calls. The calls are words filed in the database; no cut-off is given here.

Tests used:
Prothrombin = Prothrombin (Homo sapiens, UniProt P00734); assay: Inhibition of thrombin
[1] = Antiproliferative activity against bovine BAEC cells after 4 days by coulter counter method; format: functional, cell-based; details: Bos taurus, 96 h
MCF7 [2] = assay: Cytotoxicity against human MCF7 cells at 100 uM after 3 days by coulter counter method; format: cell-based; details: mcf7, 72 h
Outline: (§1)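 Cells seeded at 10,000 cells per cm2; after 16 h, fresh medium with test compound added. Cells trypsinized and counted with a Coulter counter on day 4 (BAEC, HeLa, MCF-7) or day 7 (HMEC-1). Cytotoxicity (cell death) was judged after 3 days in culture. HMEC-1 grown in EGM-2 with supplements and growth factors.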

HeLa [3] = assay: Antiproliferative activity against human HeLa cells after 4 days by coulter counter method; format: functional, cell-based; details: 96 h
MCF7 [4] = assay: Antiproliferative activity against human MCF7 cells after 4 days by coulter counter method; format: functional, cell-based; details: MCF7, 96 h
[5] = Antiproliferative activity against human HMEC1 cells after 7 days by coulter counter method; format: functional, cell-based; details: HMEC-1, 168 h
Gallus gallus [6] = organism: Gallus gallus; assay: Antiangiogenic activity in chicken embryo chorioallantoic membrane model at 250 nmol/disc after 3 days; format: functional, tissue-based
[7] = Cytotoxicity against bovine BAEC cells at 100 uM after 3 days by coulter counter method; format: cell-based, Bos taurus; details: cattle, 72 h; outline: as §1
HeLa [8] = assay: Cytotoxicity against human HeLa cells at 100 uM after 3 days by coulter counter method; format: cell-based; details: 72 h; outline: as §1
[9] = Cytotoxicity against human HMEC1 cells at 100 uM after 3 days by coulter counter method; format: cell-based; details: hmec-1, 72 h; outline: as §1
Gallus gallus [10] = organism: Gallus gallus; assay: Antiangiogenic activity in chicken embryo chorioallantoic membrane model assessed as inhibition of pre-existing mature vessel at 100 to 250 nmol/disc after 3 days; format: functional, tissue-based
[11] = Antimigratory activity against mouse MAEC cell migration at 10 uM after 5 hrs by wound closure assay; format: functional
Outline: (§2)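 Confluent MAEC monolayers wounded with a 1.0-mm wide micropipette tip, then incubated in fresh medium with test compound. Wounds photographed after 5 h and width calculated from digital images. Mean ± SD of 2–4 independent experiments; Student t test, p < 0.05 significant.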

Gallus gallus [12] = organism: Gallus gallus; assay: Antiangiogenic activity in chicken embryo chorioallantoic membrane model assessed as inhibition of chorioallantoic membrane vascularization at 100 to 250 nmol/disc after 3 days; format: functional, tissue-based
HMEC-1 [13] = assay: Antiangiogenic activity in human HMEC1 cells assessed as inhibition of tube formation after 4 to 6 hrs by matrigel assay; format: functional, cell-based
Outline: (§3)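 HMEC-1 (60,000 cells) seeded on matrigel (10 mg/mL) after 30 min gelling at 37 °C, in DMEM containing test compound; after 4–6 h cells photographed and tubes scored 0 (none) to 3 (maximal, like untreated control). Mean ± SD of 2–4 independent experiments; Student t test, p < 0.05 significant.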

[14] = (§4) Antimigratory activity against mouse MAEC cell migration at 30 uM after 5 hrs by wound closure assay; format: functional; outline: as §2
MAEC [15] = assay: Antimigratory activity against mouse MAEC cell migration after 5 hrs by wound closure assay; format: functional, cell-based; outline: as §2
[16] = target: Vascular endothelial growth factor receptor 2 (Homo sapiens, UniProt P35968); assay: Inhibition of human recombinant VEGFR2 expressed in Sf9 insect cells assessed as inhibition of poly(Glu,Tyr) 4:1 substrate phosphorylation by radiometric assay
Vascular endothelial growth factor receptor 2, sequence (P35968 whole entry, the tested form may be a part): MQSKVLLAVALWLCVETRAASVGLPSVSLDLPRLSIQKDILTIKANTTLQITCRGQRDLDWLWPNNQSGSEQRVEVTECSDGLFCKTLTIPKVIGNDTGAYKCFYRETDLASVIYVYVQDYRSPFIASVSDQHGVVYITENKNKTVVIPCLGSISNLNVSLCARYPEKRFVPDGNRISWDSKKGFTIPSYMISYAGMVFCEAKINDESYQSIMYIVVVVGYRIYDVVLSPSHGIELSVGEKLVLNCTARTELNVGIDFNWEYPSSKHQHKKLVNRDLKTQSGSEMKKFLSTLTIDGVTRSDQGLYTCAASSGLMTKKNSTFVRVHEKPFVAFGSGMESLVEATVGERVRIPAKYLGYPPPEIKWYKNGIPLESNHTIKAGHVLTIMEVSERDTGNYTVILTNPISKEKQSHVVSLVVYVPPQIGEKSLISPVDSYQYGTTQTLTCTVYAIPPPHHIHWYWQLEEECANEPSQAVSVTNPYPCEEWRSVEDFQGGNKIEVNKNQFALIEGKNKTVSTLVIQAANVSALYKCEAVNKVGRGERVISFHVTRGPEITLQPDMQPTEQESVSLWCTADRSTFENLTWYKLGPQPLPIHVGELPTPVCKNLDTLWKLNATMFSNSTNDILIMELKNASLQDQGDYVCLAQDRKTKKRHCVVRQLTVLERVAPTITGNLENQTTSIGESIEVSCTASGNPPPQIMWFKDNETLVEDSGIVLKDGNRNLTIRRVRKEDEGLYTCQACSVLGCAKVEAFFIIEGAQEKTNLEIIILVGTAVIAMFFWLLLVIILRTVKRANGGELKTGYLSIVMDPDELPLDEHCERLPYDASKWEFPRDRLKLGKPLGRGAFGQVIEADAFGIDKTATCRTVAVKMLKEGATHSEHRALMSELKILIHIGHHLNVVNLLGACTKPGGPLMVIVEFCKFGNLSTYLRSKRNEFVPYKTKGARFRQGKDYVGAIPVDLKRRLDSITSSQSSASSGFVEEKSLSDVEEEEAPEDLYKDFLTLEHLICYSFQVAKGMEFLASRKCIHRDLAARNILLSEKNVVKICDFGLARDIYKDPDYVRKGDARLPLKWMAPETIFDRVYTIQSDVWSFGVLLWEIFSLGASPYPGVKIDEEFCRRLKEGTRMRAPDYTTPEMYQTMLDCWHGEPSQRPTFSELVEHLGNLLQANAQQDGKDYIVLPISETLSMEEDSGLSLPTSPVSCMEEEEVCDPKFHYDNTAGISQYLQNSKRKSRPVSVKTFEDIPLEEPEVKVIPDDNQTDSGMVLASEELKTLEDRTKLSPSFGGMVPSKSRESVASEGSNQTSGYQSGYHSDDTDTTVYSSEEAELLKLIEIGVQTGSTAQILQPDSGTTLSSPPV
Outline: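 Human recombinant GST-fusion VEGFR2 kinase, expressed in Sf9 cells and purified on GSH-agarose, with poly(Glu,Tyr) 4:1 as substrate; phosphorylation read radiometrically. Racemic trifluoroacetate salts tested at 10 concentrations (1 × 10−4 M to 3 × 10−9 M) to give IC50, run in singlicate by a contract lab.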

HMEC-1 [17] = assay: Antiangiogenic activity in human HMEC1 cells assessed as inhibition of tube formation at 10 uM after 4 to 6 hrs by matrigel assay; format: functional, cell-based; outline: as §3
HMEC-1 [18] = assay: Antiangiogenic activity in human HMEC1 cells assessed as inhibition of tube formation at 30 uM after 4 to 6 hrs by matrigel assay; format: functional, cell-based; outline: as §3
HMEC-1 [19] = assay: Antiangiogenic activity in human HMEC1 cells assessed as inhibition of tube formation at 100 uM after 4 to 6 hrs by matrigel assay; format: functional, cell-based; outline: as §3
[20] = Cytotoxicity against human HMEC1 cells at 30 uM after 3 days by coulter counter method; format: cell-based; details: hmec-1, 72 h; outline: as §1
[21] = Antimigratory activity against mouse MAEC cell migration at 3 uM after 5 hrs by wound closure assay; format: functional; outline: as §2
[22] = Cytotoxicity against bovine BAEC cells at 30 uM after 3 days by coulter counter method; format: cell-based, Bos taurus; details: cattle, 72 h; outline: as §1
MAEC [23] = assay: as §4; format: functional; outline: as §2
MCF7 [24] = assay: Cytotoxicity against human MCF7 cells at 30 uM after 3 days by coulter counter method; format: cell-based; details: mcf7, 72 h; outline: as §1
HeLa [25] = assay: Cytotoxicity against human HeLa cells at 30 uM after 3 days by coulter counter method; format: cell-based; details: 72 h; outline: as §1

| SMILES | IC50 [1] [µM] | Activity (MCF7 [2]) | IC50 (HeLa [3]) [µM] | IC50 (MCF7 [4]) [µM] | IC50 [5] [µM] | inhibition (Gallus gallus [6]) | Activity [7] | Activity (HeLa [8]) | Activity [9] | inhibition at 10 µM [11] [%] | inhibition (HMEC-1 [13]) | inhibition at 30 µM [14] [%] | inhibition (MAEC [15]) | inhibition (HMEC-1 [17]) | inhibition (HMEC-1 [18]) | Activity [20] | inhibition at 3 µM [21] [%] | Activity [22] | Activity (MCF7 [24]) | Activity (HeLa [25]) | further results |
| --- | --- | --- | --- | --- | --- | --- | --- | --- | --- | --- | --- | --- | --- | --- | --- | --- | --- | --- | --- | --- | --- |
| CCOC(=O)C(=O)N(Cc1ccccc1)c1ccc2c(c1)OC[C@H](COc1ccc(C(=N)N)cc1)O2 | 12 | Non-toxic | 19 | 9.5 | 24 | Active | Non-toxic | Non-toxic | Non-toxic |  |  |  |  |  |  |  |  |  |  |  | Ki (Prothrombin): 0.018 µM |
| CCOC(=O)C(=O)N(Cc1ccccc1)c1ccc2c(c1)OC(COc1ccc(C(=N)N)cc1)CO2 (centres undefined) | 8.5 | Non-toxic | 8 | 8.7 | 22 | Active | Non-toxic | Non-toxic | Non-toxic | > 40 | Dose-dependent effect | > 80 | Dose-dependent effect |  |  |  |  |  |  |  | Ki (Prothrombin): 0.178 µM; Activity (Gallus gallus [10]): inactive; inhibition (Gallus gallus [12]): Active |
| CN1CC(C)(COc2ccc(C(=N)N)cc2)Oc2ccc(N(CC(=O)O)Cc3cc(F)cc(F)c3)cc21 (racemic) [listing 1 of 2 here] |  |  |  |  |  |  |  |  |  |  |  |  |  |  |  |  |  |  |  |  | IC50 [16]: 22.5 µM |
| CCOC(=O)C(=O)N(Cc1cc(F)cc(F)c1)c1ccc2c(c1)OC(C)(CO)CN2C (centres undefined) | 60 | Toxic | 44 | 45 | 89 |  | Toxic | Toxic | Toxic | > 40 | Active | > 80 | Dose-dependent effect | inactive | Active |  |  |  |  |  | inhibition (HMEC-1 [19]): Active |
| CCOC(=O)C(=O)N(Cc1ccccc1)c1ccc2c(c1)OC(C)(CO)CN2C (centres undefined) | > 100 | Toxic | > 100 | > 100 | > 100 |  | Toxic | Toxic | Toxic | > 40 | Active | > 80 | Dose-dependent effect | inactive | Active |  |  |  |  |  | inhibition (HMEC-1 [19]): Active |
| CCOC(=O)CN(Cc1cccc(F)c1)c1ccc2c(c1)N(C)CC(C)(COc1ccc(C(=N)N)cc1)O2 (centres undefined) | 3.9 | Toxic | 4.6 | 4.2 | 6 | Active | Toxic | Toxic | Toxic | 50 |  |  | Dose-dependent effect | inactive | Active | Toxic | > 40 | Toxic | Toxic | Toxic | inhibition (MAEC [23]): Active |
| CCOC(=O)C(=O)N(Cc1cc(F)cc(F)c1)c1ccc2c(c1)OC(C)(COc1ccc(C(=N)N)cc1)CN2C (centres undefined) | 4.6 | Toxic | 6.6 | 2.9 | 6.8 | Active | Toxic | Toxic | Toxic | 50 | Dose-dependent effect |  | Dose-dependent effect |  |  | Non-toxic | > 40 | Non-toxic | Non-toxic | Non-toxic | inhibition (MAEC [23]): Active |
| CCOC(=O)C(=O)N(Cc1cccc(F)c1)c1ccc2c(c1)N(C)CC(C)(COc1ccc(C(=N)N)cc1)O2 (racemic) |  |  |  |  |  |  |  |  |  |  |  |  |  |  |  |  |  |  |  |  | IC50 [16]: 80 µM |
| CCOC(=O)CN(Cc1ccc(F)cc1)c1ccc2c(c1)OC(C)(COc1ccc(C(=N)N)cc1)CN2C (centres undefined) | 2.9 | Toxic | 4 | 5.3 | 2.9 | Active | Toxic | Toxic | Toxic | 78 |  | 95 | Dose-dependent effect | inactive | Active | Toxic | 41 | Toxic | Toxic | Toxic |  |
| CN1CC(C)(COc2ccc(C(=N)N)cc2)Oc2ccc(N(CC(=O)O)Cc3cc(F)cc(F)c3)cc21 (racemic) [listing 2 of 2 here] |  |  |  |  |  |  |  |  |  |  |  |  |  |  |  |  |  |  |  |  | inhibition [16]: Dose-dependent effect |
| CCOC(=O)C(=O)N(Cc1cccc(F)c1)c1ccc2c(c1)N(C)CC(C)(COc1ccc(C(=N)N)cc1)O2 (centres undefined) | 18 | Toxic | 20 | 6.5 | 7.7 |  | Toxic | Toxic | Toxic | 50 |  |  |  |  |  | Non-toxic | > 40 | Non-toxic | Non-toxic | Non-toxic |  |
